ROMK mod = human ROMK K+ channel modulation, primary screen; P48048; Tet-inducible ROMK, thallium flux fluorescence; actives lie on both sides; B-score at 10 µM; 130,000 tested, 2% active; AID 1918;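 active = signal ratio slope over the read window, or its plate-corrected B-score, at least 3 SD from the plate mean, either direction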;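 also: B-score of the F/F0 ratio slope over 7 to 12 s after thallium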
Target sequence (P48048 whole entry, looked up): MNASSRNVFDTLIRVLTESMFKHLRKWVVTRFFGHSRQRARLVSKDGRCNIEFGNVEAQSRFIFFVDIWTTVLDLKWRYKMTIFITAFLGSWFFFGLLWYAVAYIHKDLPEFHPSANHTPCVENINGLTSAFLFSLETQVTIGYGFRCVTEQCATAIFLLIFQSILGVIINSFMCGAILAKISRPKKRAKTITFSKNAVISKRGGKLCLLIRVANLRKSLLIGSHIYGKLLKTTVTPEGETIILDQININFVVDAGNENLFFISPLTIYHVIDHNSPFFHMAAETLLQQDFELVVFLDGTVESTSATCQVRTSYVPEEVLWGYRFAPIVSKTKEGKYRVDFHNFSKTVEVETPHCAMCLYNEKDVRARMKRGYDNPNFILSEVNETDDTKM
WT yeast gro inh = growth inhibition of WT yeast, mitochondrial fusion screen; mitochondrial fusion phenotypic screen, WT strain; 190,000 tested, 2.1% active; inhibition, % at 10 µM; in the data active = inhibition above about 58%; tested in S. cerevisiae
KCC2 mod = KCC2 (human) Cl- transport modulation; Q9H2X9; KCC2 cells, thallium flux FluoZin-2 fluorescence; B-score of Tl+ flux slope (higher = more flux/activation; lower = inhibition) at 10 µM; 190,000 tested, 2.2% active; AID 1456;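 active = thallium flux slope and its plate-corrected score both differing from the plate sample mean at a set confidence after two filtering rounds, in either direction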;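 also: slope of fluorescence scaled to starting intensity during 10 to 20 s after thallium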
L major viab = reduces viability of Leishmania major promastigotes; 200,000 tested, 9% active; resazurin fluorescence viability; inhibition, % at 10 µM; AID 1063; in the data active = inhibition above about 50%;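 also: promastigotes grown with compound for 44 hours at 28 °C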
Diaphorase inh = counter-screen for diaphorase-based assays: diaphorase inhibitors and chemical oxidizers. diaphorase resazurin-to-resorufin fluorescence, NADH, 16 min; bacterial (C. kluyveri) enzyme, not human. inhibition, % at 20 µM. 190,000 tested, 0.69% active. AID 1217;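 active = primary screen inhibition at 20 µM above a set limit, cut at about 50% in these data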;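 also: plate controls were DMSO with full reaction for no effect and wells lacking NADH for full effect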
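Test system: Clostridium kluyveri diaphorase enzyme / Quantity: diaphorase at 0.14 U/mL in enzyme working solution / Incubation: 16-min room-temperature incubation before reading / Benchmarks: NADH-free wells as positive control, DMSO-only neutral wells / Signal: resorufin fluorescence 544/590 nm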
Diaph act CS = activates diaphorase or chemically reduces, flagging diaphorase assay artifacts; Diaphorase/resazurin coupled assay, resorufin fluorescence, 16 min; stronger effect = higher value; 1 = vehicle wells, 0 = NADH-free wells; activation factor at 20 µM; 190,000 tested, 0.005% active;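 active = diaphorase activity raised at least twofold by the compound at 20 µM; inactive = activation factor below 2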
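Material: purified diaphorase enzyme from Clostridium kluyveri; Also added: 0.114 mM NADH and 0.1 mM resazurin, final amounts; Doses: single compound dose of 20 µM, 1% DMSO final; Times: 16 min enzyme reaction, ambient temperature; Detection: resorufin fluorescence, excitation 544 nm, emission 590 nm; Measure: increased resorufin signal from activators or reducing compounds.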
* marks the source's active call; other numbers are inactive results; . = no result shown. Shown are actives, neighbours in structure and some others; about 12% of the full set was active somewhere.

SMILES	ROMK mod	WT yeast gro inh	KCC2 mod	L major viab	Diaphorase inh	Diaph act CS
CCN(CC)CCCN1C(=O)C(=O)/C(=C(/O)c2ccccc2)C1c1cc(OC)ccc1OC (stereo not drawn)	.	.	.	.	10	0.9
CCOC(=O)C1(Cc2ccccc2C(F)(F)F)CCN(C2CCN(C(C)=O)CC2)CC1	0.96	3	-1.3	77*	3	1
Clc1cccc(-c2nc(NCCN3CCOCC3)c3ccccc3n2)c1	1	11	0.94	75*	18	0.8
COc1ccc(S(=O)(=O)N(C)CC(=O)N2CCC(C)CC2)cc1Cl	0	-10	0.88	97*	2	1
Cn1c(CSCc2ccc(Cl)cc2)n[nH]c1=S	-0.16	6	-1.8	-5	17	0.8
COC(=O)c1ccc(C2C(C(C)=O)=C(C)Nc3ncnn32)cc1 (stereo not drawn)	.	11	0.58	9	13	0.9
CC(C)CC(=O)Nc1nnc(SCC(=O)NCc2ccc3c(c2)OCO3)s1	1.3	4	0.22	-11	4	1
S=C(NCCc1ccc(Cl)cc1)NC1CC1	-0.49	21	0.036	1	7	0.9
CCN(CCCNC(=O)CCc1nc(-c2ccc(C)cc2)no1)c1cccc(C)c1	.	64*	-0.016	-2	22	0.8
O=[N+]([O-])c1cccc(C(=Nc2ccccc2Cl)NO)c1	.	1	.	1	10	0.9
COc1cc(SC)ccc1C(=O)OC(C)C(=O)NC1CCCC1 (stereo not drawn)	1	-21	-0.62	-5	2	1
Nc1ncnc(N2CCc3ccccc32)c1[N+](=O)[O-]	0.43	1	0.13	-3	6	0.9
CC(=O)c1ccc(NC(=O)C2C3C=CC(C3=C(c3ccccc3)c3ccccc3)C2C(=O)O)cc1 (stereo not drawn)	1.5	-9	0.044	52*	22	0.8
CCOC(=O)N/N=C(/C)c1ccc(N2C(=O)C3CCCCC3C2=O)cc1 (stereo not drawn)	.	-17	0.081	-5	2	1
CCOC(=O)c1c(-c2ccc(OC)cc2)csc1NC(=O)CCN1CCOCC1	-0.095	25	-0.43	84*	-11	1.1
Nc1cc(C(=O)c2ccccc2)ccc1N1CCOCC1	0.88	-18	1.1	54*	12	0.9
Cc1cccc(-n2cnc(C(=O)NNC(=S)Nc3ccc(Cl)cc3)c2)n1	-0.53	6	-0.23	100*	26	0.7
COc1cc(NC(=S)NCCN2CCOCC2)cc(OC)c1	0.83	15	0.94	-5	6	0.9
COc1ccc(CN(CCC#N)C(=S)NC(=O)c2ccccc2)cc1	0.45	-7	17*	60*	14	0.9
COC(=O)c1ccc(NC(CC(C)C)C(=O)OC)c([N+](=O)[O-])c1 (stereo not drawn)	0.014	24	-0.38	52*	10	0.9
Cc1cccc(C(C)(C)C)c1OCCN1CCCC1	0.62	-3	-0.036	6	2	1
O=C(/C=C/c1ccccc1)c1cc(Br)ccc(=O)c1O	-1	4	16*	77*	35	0.7
COc1cc(C(=O)Oc2ccccc2/C=N/NC(=O)c2ccc(C)cc2)cc(OC)c1OC	.	9	.	76*	-4	1
CCN1C(=O)/C(=C\c2nc3ccccc3c(=O)n2-c2ccccc2)c2ccccc21	-0.43	5	-0.69	77*	40	0.6
CN1CC(=O)Nc2ccc(F)cc2C1=O	0.81	60*	-0.1	-6	12	0.9
SMILES	ROMK mod	WT yeast gro inh	KCC2 mod	L major viab	Diaphorase inh	Diaph act CS
CCOC(=O)c1ccccc1NC(=O)c1cn(-c2ccc(OC)cc2)c(=O)c2ccccc12	0.39	24	-0.35	92*	23	0.8
O=S(=O)(c1ccc(N2CCN(Cc3ccc4c(c3)OCO4)CC2)nc1)N1CCOCC1	0.54	5	0.48	93*	-2	1
Cc1cc(-n2c(C)cc(C(=O)CN3C(=O)NC4(CCCCCC4)C3=O)c2C)no1	.	-18	.	100*	14	0.9
CC1Oc2ccccc2C=C1/C=N/NC(=O)c1ccccc1O (stereo not drawn)	.	71*	-0.11	-15	-1	1
Cc1cccc(-c2nnc(SCC(=O)Nc3nc4c(s3)CCCC4)n2C)c1	0	2	-2	6	13	0.9
c1ccc(CN2CCOCCOCCOCCOCC2)cc1	-0.11	.	0.025	.	.	.
O=C(Cn1c(=O)c2c(ncn2Cc2ccccc2)n(Cc2ccccc2)c1=O)N1CCc2ccccc21	.	26	.	100*	0	1
CCN1CCN(Cc2c(O)ccc3c(=O)c(-c4ccccc4OC)coc23)CC1	-0.13	7	.	34	7	0.9
COc1ccccc1C(c1nnnn1Cc1ccco1)N1CCN(c2cccc(C)c2C)CC1 (stereo not drawn)	.	28	-1.1	74*	14	0.9
O=C(CSc1ccc(F)cc1)NC1CCCCC1	-0.094	10	0.0013	11	11	0.9
O=C(COc1ccccc1N1C(=O)C2C3C=CC(C3)C2C1=O)c1ccccc1 (stereo not drawn)	.	.	-0.89	.	.	.
COC(=O)C1C(=O)C2=C(CC1C)NC(C)=C(C(=O)OC1CCCC1)C2c1ccc(N(C)C)cc1 (stereo not drawn)	-0.72	57	-0.053	59*	6	0.9
O=C(CCNS(=O)(=O)c1cccs1)NCc1ccco1	-0.00022	-8	.	-13	9	0.9
Cc1cccc(N2CCN(C(=O)CSc3ccsc3[N+](=O)[O-])CC2C)c1 (stereo not drawn)	.	18	0.8	64*	-2	1
COc1ccc(CC2(CO)CCN(C/C=C/c3ccccc3OC)CC2)cc1	.	21	0.68	87*	.	.
Cc1cccc2cc(CN(Cc3ccc(F)cc3)Cc3nnnn3C3CCCC3)c(=O)[nH]c12	0.79	1	.	20	14	0.9
Cc1cccc(CSc2nc3c(c(-c4cccs4)c2C#N)CN(C)CC3)c1	.	12	0.51	31	58*	0.4
CC1=NN(C(=O)CSCc2ccccc2)C(O)(c2ccc(Cl)cc2)C1 (stereo not drawn)	-0.62	25	0.21	-2	17	0.8

Source: PubChem BioAssay (several laboratories)
